Source: ChEMBL document CHEMBL1152517, “Isocombretastatins A: 1,1-diarylethenes as potent inhibitors of tubulin polymerization and cytotoxic compounds” (Bioorg Med Chem, 2009)

How the values were obtained:
[1] = Inhibition of calf brain tubulin polymerization after 20 mins by turbidimetric method; design: species or system Bos taurus
How it was run: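 Microtubule protein at 1.0 mg/mL in 0.1 M MES, 1 mM EGTA, 1 mM MgCl2, 1 mM β-ME, 1.5 mM GTP, pH 6.7, with 4% DMSO. Preincubated with ligand 30 min at 20 °C, then 10 min on ice. Assembly started by shift from 4 to 37 °C and followed by turbidity at 450 nm. IC50 read graphically as 50% inhibition at 20 min. At least two independent experiments using different protein preparations.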

Bos taurus [2] = organism: Bos taurus; assay: Inhibition of calf brain tubulin polymerization at 20 uM after 20 mins by turbidimetric method
HT-29 = assay: Cytotoxicity against human HT-29 cells after 72 hrs by XTT assay; format: functional, cell-based; conditions: HT-29, 72 h
HeLa = assay: Cytotoxicity against human HeLa cells after 72 hrs by XTT assay; format: functional, cell-based
Bos taurus [3] = organism: Bos taurus; assay: Inhibition of calf brain tubulin polymerization at 5 uM after 20 mins by turbidimetric method
A549 = assay: Cytotoxicity against human A549 cells after 72 hrs by XTT assay; format: functional, cell-based; conditions: A549, 72 h
HL-60 = assay: Cytotoxicity against human HL60 cells after 72 hrs by XTT assay; format: functional, cell-based; conditions: HL-60, 72 h
How it was run: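 Cells seeded per well (HeLa 1.5 × 10^3, HT-29 3 × 10^3, A-549 5 × 10^3, HL-60 3 × 10^3). Adherent lines attached for 24 h at 37 °C, 5% CO2. Compound exposure at various concentrations for 72 h. XTT/PMS reagent added, 4 h further incubation, formazan absorbance read at 490 nm (reference 655 nm). IC50 is concentration giving 50% proliferation inhibition. Mean of three independent experiments run in triplicate.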

Bos taurus [4] = organism: Bos taurus; assay: Inhibition of calf brain tubulin polymerization at 40 uM after 20 mins by turbidimetric method

Molecule `COc1cc(C(O)c2ccc3c(ccn3C)c2)cc(OC)c1OC` (stereo not drawn) has an IC50 [1] of 18000 nM and an inhibition (Bos taurus [2]) of 86%.

`COc1ccc(C(=O)c2cc(OC)c(OC)c(OC)c2)cc1N` showed an IC50 (HT-29) of 32 nM, an IC50 [1] of 1500 nM and an IC50 (HeLa) of 30 nM. It also gave an inhibition (Bos taurus [3]) of 81%, an IC50 (A549) of 57 nM and an IC50 (HL-60) of 30 nM.

In the case of `COc1ccc(C(=O)c2cc(OC)c(OC)c(OC)c2)cc1[N+](=O)[O-]`, the IC50 (HT-29) is reported as 2900 nM, the IC50 (HeLa) is reported as 2500 nM and the IC50 (A549) is reported as > 10000 nM. It also gave an IC50 (HL-60) of 1800 nM and an inhibition (Bos taurus [2]) of 12%.

In the case of `CCn1ccc2cc(C(=O)c3cc(OC)c(OC)c(OC)c3)ccc21`, the IC50 (HT-29) is reported as 34 nM, the IC50 [1] is reported as 5700 nM and the inhibition (Bos taurus [2]) is reported as 95%.

For `C=C(c1ccc2ccccc2c1)c1ccc(OC)c(OC)c1OC`, the IC50 (HT-29) was > 10000 nM, the IC50 (HeLa) was 200 nM and the inhibition (Bos taurus [2]) was 11%.

In the case of `COc1ccc(C(=O)c2ccc(OC)c(OC)c2OC)cc1`, the IC50 (HT-29) is reported as 3100 nM, the IC50 (HeLa) is reported as 1800 nM and the IC50 (A549) is reported as > 10000 nM. For the same molecule, the IC50 (HL-60) was 2000 nM and the inhibition (Bos taurus [2]) was 7%.

In the case of `COc1ccc(C(=O)c2cc(OC)c(OC)c(OC)c2)cc1O` [PHENSTATIN], the IC50 (HT-29) is reported as 1800 nM, the IC50 [1] is reported as 2500 nM and the IC50 (A549) is reported as 290 nM. It also gave an IC50 (HL-60) of 31 nM and an inhibition (Bos taurus [2]) of 94%.

With `COc1ccc(C(O)c2ccc3c(ccn3C)c2)c(OC)c1OC` (stereo not drawn) the IC50 (HeLa) was 2500 nM, the IC50 (A549) was > 10000 nM and the inhibition (Bos taurus [2]) was 9%.

Work on `COc1cc(C(O)c2ccc3ccccc3c2)cc(OC)c1OC` (stereo not drawn) yielded an inhibition (Bos taurus [4]) of 0%.

In the case of `COc1ccc(C(=O)c2cc(OC)c(OC)c(OC)c2)cc1`, the IC50 (HT-29) is reported as 290 nM, the IC50 (HeLa) is reported as 37 nM and the IC50 (A549) is reported as 3100 nM. For the same molecule, the IC50 (HL-60) was 270 nM and the inhibition (Bos taurus [2]) was 20%.

In the case of `CCn1ccc2cc(C(O)c3ccc(OC)c(OC)c3OC)ccc21` (stereo not drawn), the IC50 (HT-29) is reported as > 10000 nM, the IC50 (HeLa) is reported as < 1000 nM and the IC50 (A549) is reported as > 10000 nM. For the same molecule, the IC50 (HL-60) was > 10000 nM and the inhibition (Bos taurus [2]) was 0%.

With `C=C(c1ccc(OC)cc1)c1ccc(OC)c(OC)c1OC` the IC50 (HT-29) was 3200 nM, the IC50 (HeLa) was 300 nM and the IC50 (A549) was > 10000 nM. For the same molecule, the IC50 (HL-60) was 480 nM and the inhibition (Bos taurus [2]) was 16%.

In the case of `C=C(c1cc(OC)c(OC)c(OC)c1)c1ccc2c(ccn2CC)c1`, the IC50 (HT-29) is reported as 35 nM, the IC50 [1] is reported as 6000 nM and the IC50 (HeLa) is reported as 17 nM. For the same molecule, the inhibition (Bos taurus [2]) was 83%.

Molecule `COc1cccc2c1C(=O)c1c(O)c3c(c(O)c1C2=O)C[C@@](O)(C(=O)CO)C[C@@H]3O[C@H]1C[C@H](N)[C@H](O)[C@H](C)O1` [DOXORUBICIN] has an IC50 (HT-29) of 240 nM, an IC50 (HeLa) of 190 nM and an IC50 (A549) of 290 nM. The IC50 (HL-60) was 27 nM.

In the case of `C=C(c1ccc(OC)c(N)c1)c1ccc(OC)c(OC)c1OC`, the IC50 (HT-29) is reported as 330 nM, the IC50 (HeLa) is reported as 60 nM and the IC50 (A549) is reported as 2700 nM. The IC50 (HL-60) was 230 nM and the inhibition (Bos taurus [2]) was 32%.

Molecule `COc1ccc(/C=C\c2cc(OC)c(OC)c(OC)c2)cc1O` [COMBRETASTATIN A4] has an IC50 [1] of 3000 nM and an IC50 (HL-60) of 2 nM.

Molecule `COc1cc(C(=O)c2ccc3c(ccn3C)c2)cc(OC)c1OC` has an IC50 [1] of 7900 nM, an IC50 (HeLa) of 35 nM and an inhibition (Bos taurus [4]) of 98%.

In the case of `C=C(c1ccc(OC)c(O)c1)c1ccc(OC)c(OC)c1OC`, the IC50 (HT-29) is reported as 310 nM, the IC50 [1] is reported as 12200 nM and the IC50 (HeLa) is reported as 35 nM. The IC50 (A549) was 220 nM, the IC50 (HL-60) was 240 nM and the inhibition (Bos taurus [2]) was 86%.

For `COc1ccc(C(O)c2ccc3ccccc3c2)c(OC)c1OC` (stereo not drawn), the IC50 (HT-29) was > 10000 nM, the IC50 (HeLa) was > 10000 nM and the IC50 (A549) was > 10000 nM. It also gave an inhibition (Bos taurus [2]) of 0%.

With `CCn1ccc2cc(C(=O)c3ccc(OC)c(OC)c3OC)ccc21` the IC50 (HT-29) was > 1000 nM, the IC50 [1] was 5600 nM and the IC50 (HeLa) was 450 nM. The IC50 (A549) was > 10000 nM, the IC50 (HL-60) was > 1000 nM and the inhibition (Bos taurus [2]) was 47%.

With `C=C(c1cc(OC)c(OC)c(OC)c1)c1ccc2ccccc2c1` the IC50 (HT-29) was 250 nM, the IC50 [1] was 15000 nM and the IC50 (HeLa) was 300 nM. For the same molecule, the IC50 (A549) was 360 nM, the IC50 (HL-60) was 910 nM and the inhibition (Bos taurus [2]) was 82%.

With `CCn1ccc2cc(C(O)c3cc(OC)c(OC)c(OC)c3)ccc21` (stereo not drawn) the IC50 (HT-29) was > 10000 nM, the IC50 (HeLa) was < 1000 nM and the IC50 (A549) was > 10000 nM. For the same molecule, the IC50 (HL-60) was < 1000 nM and the inhibition (Bos taurus [2]) was 41%.

Work on `COc1ccc(C(=O)c2ccc3c(ccn3C)c2)c(OC)c1OC` yielded an IC50 (HT-29) of 30 nM, an IC50 (HeLa) of 30 nM and an IC50 (A549) of 500 nM. For the same molecule, the inhibition (Bos taurus [2]) was 40%.

With `COc1ccc(C(=O)c2ccc3ccccc3c2)c(OC)c1OC` the IC50 (HT-29) was > 10000 nM, the IC50 (A549) was > 10000 nM and the IC50 (HL-60) was 3300 nM. The inhibition (Bos taurus [2]) was 4%.

For `C=C(c1ccc2c(ccn2CC)c1)c1ccc(OC)c(OC)c1OC`, the IC50 (HT-29) was > 1000 nM, the IC50 (HeLa) was > 1000 nM and the IC50 (A549) was > 10000 nM. It also gave an inhibition (Bos taurus [2]) of 34%.

In the case of `C=C(c1ccc(OC)c([N+](=O)[O-])c1)c1ccc(OC)c(OC)c1OC`, the IC50 (HT-29) is reported as 2900 nM, the IC50 (HeLa) is reported as 32 nM and the IC50 (A549) is reported as > 10000 nM. The IC50 (HL-60) was 2600 nM and the inhibition (Bos taurus [2]) was 12%.

With `COc1cc(C(=O)c2ccc3ccccc3c2)cc(OC)c1OC` the IC50 [1] was 1100 nM, the IC50 (HeLa) was 44 nM and the inhibition (Bos taurus [4]) was 100%.
